Source: ChEMBL document CHEMBL2331243, “Discovery and mechanism study of SIRT1 activators that promote the deacetylation of fluorophore-labeled substrate” (J Med Chem, 2013)
Substitutions are numbered along the chain they refer to. The source made the active and inactive calls. No cut-off for these calls is given here.

Key:
[1] = biological target: NAD-dependent protein deacetylase sirtuin-1 (Homo sapiens, UniProt Q96EB6, V445A); assay: Activation of SIRT1 V445A mutant (unknown origin)
How it was run: (§1)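 His-tagged SIRT1 Q345A or V445A mutants were made by site-directed mutagenesis and expressed in E. coli, Ni-NTA purified. They were assayed under the same screening conditions as wild type: 750 μM NAD⁺, 31.25 μM ac-RHKK_ac-AMC, pH 8.0 Tris buffer, trypsin release of AMC, ex 340 / em 490 nm. Compounds came from 3-fold DMSO dilutions. EC1.5 (50% activity increase) was taken from a dose–response fit.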

[2] = biological target: NAD-dependent protein deacetylase sirtuin-1 (Homo sapiens, UniProt Q96EB6, Q345A); assay: Activation of SIRT1 Q345A mutant (unknown origin); how it was run: as §1
Sequence of NAD-dependent protein deacetylase sirtuin-1 (Homo sapiens, UniProt Q96EB6, Q345A) (Q96EB6 2-747 Q345A limits assumed): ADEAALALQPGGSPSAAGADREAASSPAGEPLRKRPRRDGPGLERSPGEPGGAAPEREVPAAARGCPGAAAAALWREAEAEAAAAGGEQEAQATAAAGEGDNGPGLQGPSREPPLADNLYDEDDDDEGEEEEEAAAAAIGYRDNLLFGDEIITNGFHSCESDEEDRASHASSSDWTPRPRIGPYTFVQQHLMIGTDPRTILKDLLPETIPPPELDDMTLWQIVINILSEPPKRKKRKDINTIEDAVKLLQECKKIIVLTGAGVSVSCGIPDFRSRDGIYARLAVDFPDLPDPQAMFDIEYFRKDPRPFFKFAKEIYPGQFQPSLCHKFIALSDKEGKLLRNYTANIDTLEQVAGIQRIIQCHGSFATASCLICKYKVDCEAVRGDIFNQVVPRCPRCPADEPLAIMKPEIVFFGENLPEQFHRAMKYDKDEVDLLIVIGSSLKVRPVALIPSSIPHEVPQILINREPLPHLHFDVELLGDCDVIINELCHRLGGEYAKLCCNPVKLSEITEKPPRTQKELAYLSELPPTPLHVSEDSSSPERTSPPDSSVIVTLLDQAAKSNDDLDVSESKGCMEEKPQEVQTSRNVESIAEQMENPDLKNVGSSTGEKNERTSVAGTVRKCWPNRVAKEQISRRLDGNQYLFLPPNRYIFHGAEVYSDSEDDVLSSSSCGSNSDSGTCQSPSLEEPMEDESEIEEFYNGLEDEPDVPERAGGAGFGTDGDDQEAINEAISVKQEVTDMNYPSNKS

[3] = biological target: T1, NAD-dependent protein deacetylase sirtuin-1 (Homo sapiens) (UniProt Q96EB6); assay: Activation of N-terminal His6-tagged SIRT1 (156 to 664 amino acid residues) (unknown origin) expressed in Escherichia coli BL21(DE3) using ac-RHKKac-AMC as substrate at 50 uM after 45 mins by fluorimetric analysis relative to control
T1 sequence (whole entry): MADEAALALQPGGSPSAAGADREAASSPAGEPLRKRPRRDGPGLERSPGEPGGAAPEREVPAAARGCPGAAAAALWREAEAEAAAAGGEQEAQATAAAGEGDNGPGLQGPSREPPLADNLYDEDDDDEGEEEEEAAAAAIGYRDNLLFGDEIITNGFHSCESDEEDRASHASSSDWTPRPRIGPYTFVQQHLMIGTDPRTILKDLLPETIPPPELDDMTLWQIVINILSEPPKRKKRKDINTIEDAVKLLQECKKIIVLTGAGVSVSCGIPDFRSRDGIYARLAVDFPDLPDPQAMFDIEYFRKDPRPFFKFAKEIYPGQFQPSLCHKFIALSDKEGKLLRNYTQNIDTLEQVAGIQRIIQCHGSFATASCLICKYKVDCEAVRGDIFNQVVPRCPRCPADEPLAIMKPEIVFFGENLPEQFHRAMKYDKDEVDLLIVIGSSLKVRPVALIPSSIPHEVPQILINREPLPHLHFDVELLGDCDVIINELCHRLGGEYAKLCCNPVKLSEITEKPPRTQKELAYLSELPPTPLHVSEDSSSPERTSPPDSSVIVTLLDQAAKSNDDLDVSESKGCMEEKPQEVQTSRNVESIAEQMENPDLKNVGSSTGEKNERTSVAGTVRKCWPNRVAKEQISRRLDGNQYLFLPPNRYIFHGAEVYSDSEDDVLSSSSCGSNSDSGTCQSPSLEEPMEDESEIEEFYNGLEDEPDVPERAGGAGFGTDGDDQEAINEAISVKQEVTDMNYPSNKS
How it was run: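 Fluorogenic deacetylation screen: 1 μM SIRT1 with 750 μM NAD⁺ and 31.25 μM ac-RHKK_ac-AMC in Tris buffer (25 mM Tris, 137 mM NaCl, 2.7 mM KCl, 1 mM MgCl₂, pH 8.0). Compounds at 50 μM from DMSO stocks; DMSO alone as blank. Trypsin then releases AMC from deacetylated peptide; fluorescence read at 340/490 nm.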

[4] = biological target: T2, NAD-dependent protein deacetylase sirtuin-1 (Homo sapiens, UniProt Q96EB6); assay: Activation of N-terminal His6-tagged SIRT1 (156 to 664 amino acid residues) (unknown origin) expressed in Escherichia coli BL21(DE3) using ac-RHKKac-AMC as substrate after 45 mins by fluorometric analysis
T2 sequence (Q96EB6 whole entry): T1 sequence (whole entry)

[5] = Stability of the compound in cultured medium assessed as compound remaining at 100 uM after 30 mins; format: physicochemical; details: 6 h, in the assay text read “after 6 hrs” for “after 30 mins”
How it was run: (§2)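 MCF-7 cells were exposed to 100 μM compound for 0–360 min. Medium and acetonitrile-treated washed cells were collected separately at each time point. Compound spiked into fresh cell-free medium and handled the same way served as control. Samples were centrifuged and quantified by reversed-phase HPLC.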

[6] = biological target: T1, NAD-dependent protein deacetylase sirtuin-1 (Homo sapiens); assay: Activation of SIRT1 in human MCF7 cells assessed as reduction in doxorubicin-induced acetyl-p53 level at 60 uM after 6 hrs by Western blotting analysis; format: cell-based
How it was run: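 MCF-7 cells were seeded at 1 × 10⁵ per well in DMEM with 10% FCS and grown 24 h at 37 °C, 5% CO₂. Graded compound concentrations were added together with 0.1 μM TSA and 5 μM doxorubicin for 6 h. Lysate (50 μg protein) was run on a 9% gel and blotted with an anti-acetyl-p53 (Lys382) polyclonal antibody at 4 °C overnight, then HRP anti-rabbit IgG with chemiluminescence.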

MCF7 = assay: Drug uptake in human MCF7 cells at 100 uM measured at 30 mins; format: ADME, cell-based; details: mcf7, 0.5 h; how it was run: as §2
[7] = Stability of the compound in cultured medium at 100 uM after 30 mins; format: physicochemical; details: 0.5 h; how it was run: as §2
[8] = Stability of the compound in fresh cell medium at 100 uM after 120 mins; format: physicochemical; details: 2 h; how it was run: as §2
[9] = tested on: NAD-dependent protein deacetylase sirtuin-1 (Homo sapiens), Q96EB6 [UNDEFINED MUTATION]; assay: Ratio of EC50 for SIRT1 V445A mutant (unknown origin) to EC50 for wild type SIRT1 (unknown origin)
[10] = tested on: NAD-dependent protein deacetylase sirtuin-1 (Homo sapiens), Q96EB6 [UNDEFINED MUTATION]; assay: Ratio of EC50 for SIRT1 Q345A mutant (unknown origin) to EC50 for wild type SIRT1 (unknown origin)
[11] = tested on: T3, NAD-dependent protein deacetylase sirtuin-1 (Homo sapiens), Q96EB6 [Q345A]; assay: Activation of SIRT1 Q345A mutant (unknown origin) at 10 uM relative to control
T3 sequence (whole entry): T1 sequence (whole entry) with Q345A

[12] = tested on: T4, NAD-dependent protein deacetylase sirtuin-1 (Homo sapiens), Q96EB6 [V445A]; assay: Activation of SIRT1 V445A mutant (unknown origin) at 10 uM relative to control
T4 sequence (whole entry): T1 sequence (whole entry) with V445A

Sequence of NAD-dependent protein deacetylase sirtuin-1 (Homo sapiens, UniProt Q96EB6, V445A) (Q96EB6 2-747 V445A limits assumed): as the sequence (Q96EB6 2-747 Q345A limits assumed) above, with A344Q, V444A counted along it

EC50 [1]: 4.8 µM
EC50 [2]: 12.2 µM
max activation [3]: 647%
EC50 [4]: 2.7 µM
Stability [5]: 20 µM
Activity [6]: inactive
Drug uptake (MCF7): Active
Stability [7]: Stable
Stability [8]: Stable
Ratio EC50 [9]: 2
Ratio EC50 [10]: 4
max activation [11]: 237%
max activation [12]: 353%
Structure (SMILES): O=C(N/N=C/c1cc(Br)c(O)c(Br)c1O)c1ccc2cc(Br)ccc2c1
